Experimental data reported in PubChem BioAssay.
Activity calls are given as the source filed them.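 Rule for the calls, unless noted: active = Her2 level under about 52% in both replicate screens, with viability over 70% of control (limit read from the data); inconclusive = Her2 under the limit in one screen only, or viability under 70%; inactive = Her2 level above the set limit.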

How the values were obtained:
[1] = reducers of endogenous Her2 protein level, primary screen, SKBR3 breast tumor cells, AlphaScreen, ATP viability (AID 461); conditions: 18-24 h, measured here: SKBR3 viability, ATP luminescence, at 10 µM;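 for Her2 level: lower value means less Her2 protein in the cells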;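 for viability: percent of carrier control wells set as 100% viability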
[2] = biological target: Receptor tyrosine-protein kinase erbB-2 (Homo sapiens) (UniProt P04626); assay: as above; conditions: 18-24 h, at 10 µM, stronger effect = lower value
[3] = SK-BR-3 cell growth inhibitors, pilot screen, 24 h, human (AID 572;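 active = viability at or below 10% of carrier control in both of two separate runs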;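 note: compound exposure lasted between 18 and 24 h rather than exactly 24 h; 100% = carrier-treated control wells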); conditions: SK-BR-3 viability, CellTiter-Glo luminescence, at 10 µM, stronger effect = lower value
[4] = HUVEC growth inhibition – cell-based, human, primary screen (AID 575;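 active = viability at or below 30% in both replicate assays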;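 note: 100% = median of untreated cell wells with 0.1% DMSO on each plate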); conditions: HUVEC proliferation, CellTiter-Glo luminescence, 72 h; at 10 µM; stronger effect = lower value
Procedure, shortened: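 System: primary human umbilical vein endothelial cells; Quantity: 1250 endothelial cells in each well; Buffer or medium: supplemented EBM, 2% fetal bovine serum; Doses: one dose, 10 µM final, 0.1% DMSO; Incubation: 72 h compound incubation; Technique: ATP-based CellTiter-Glo luminescent read; Evaluation: percent of median DMSO-control luminescence; Controls: vehicle and MePR control wells.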

[5] = growth inhibitors of H69AR lung tumor, primary screen, human, duplicate replicates (AID 580;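 active = viability at or under a set limit in both replicates, limit being median viability minus 3 SD, cut at about 48% in these data, passing the limit was not always enough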;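 note: 100% = mean luminescence of untreated wells and 0% = no signal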); conditions: H69AR lung tumor cells viability, ATP luminescence, 72 h; at 10 µM; stronger effect = lower value
[6] = reversal of MRP1-mediated doxorubicin resistance, pilot screen, H69AR cells, doxorubicin co-treatment (AID 601;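 active = viability loss from added drug above about 55%, and viability with drug at most 40%, in both replicates, limit read from the data, passing the limit was not always enough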); conditions: CellTiter-Glo, 72 h, at 10 µM; for differential viability (reversal): stronger effect = higher value
[7] = 384-well plate pilot, post-Golgi transport modulator project, inhibition of yeast transport mutant growth (AID 636; in the data active = inhibition above about 31%); conditions: absorbance 615 nm, about 18 h, stronger effect = higher value
[8] = growth suppression of yeast trafficking mutant, preliminary HTS, modulators of trafficking downstream of Golgi apparatus project, 1536-format plate, OD 615 nm (AID 637; in the data active = inhibition above about 30%); conditions: yeast transport mutant growth, absorbance 615 nm, 18 h; stronger effect = higher value
[9] = H69AR cells + 2 uM doxorubicin, measured here: viability with 2 uM doxorubicin, stronger effect = lower value
[10] = H69AR cells, compound alone cytotoxicity

Sequence of Receptor tyrosine-protein kinase erbB-2 (Homo sapiens) (P04626 whole entry, looked up): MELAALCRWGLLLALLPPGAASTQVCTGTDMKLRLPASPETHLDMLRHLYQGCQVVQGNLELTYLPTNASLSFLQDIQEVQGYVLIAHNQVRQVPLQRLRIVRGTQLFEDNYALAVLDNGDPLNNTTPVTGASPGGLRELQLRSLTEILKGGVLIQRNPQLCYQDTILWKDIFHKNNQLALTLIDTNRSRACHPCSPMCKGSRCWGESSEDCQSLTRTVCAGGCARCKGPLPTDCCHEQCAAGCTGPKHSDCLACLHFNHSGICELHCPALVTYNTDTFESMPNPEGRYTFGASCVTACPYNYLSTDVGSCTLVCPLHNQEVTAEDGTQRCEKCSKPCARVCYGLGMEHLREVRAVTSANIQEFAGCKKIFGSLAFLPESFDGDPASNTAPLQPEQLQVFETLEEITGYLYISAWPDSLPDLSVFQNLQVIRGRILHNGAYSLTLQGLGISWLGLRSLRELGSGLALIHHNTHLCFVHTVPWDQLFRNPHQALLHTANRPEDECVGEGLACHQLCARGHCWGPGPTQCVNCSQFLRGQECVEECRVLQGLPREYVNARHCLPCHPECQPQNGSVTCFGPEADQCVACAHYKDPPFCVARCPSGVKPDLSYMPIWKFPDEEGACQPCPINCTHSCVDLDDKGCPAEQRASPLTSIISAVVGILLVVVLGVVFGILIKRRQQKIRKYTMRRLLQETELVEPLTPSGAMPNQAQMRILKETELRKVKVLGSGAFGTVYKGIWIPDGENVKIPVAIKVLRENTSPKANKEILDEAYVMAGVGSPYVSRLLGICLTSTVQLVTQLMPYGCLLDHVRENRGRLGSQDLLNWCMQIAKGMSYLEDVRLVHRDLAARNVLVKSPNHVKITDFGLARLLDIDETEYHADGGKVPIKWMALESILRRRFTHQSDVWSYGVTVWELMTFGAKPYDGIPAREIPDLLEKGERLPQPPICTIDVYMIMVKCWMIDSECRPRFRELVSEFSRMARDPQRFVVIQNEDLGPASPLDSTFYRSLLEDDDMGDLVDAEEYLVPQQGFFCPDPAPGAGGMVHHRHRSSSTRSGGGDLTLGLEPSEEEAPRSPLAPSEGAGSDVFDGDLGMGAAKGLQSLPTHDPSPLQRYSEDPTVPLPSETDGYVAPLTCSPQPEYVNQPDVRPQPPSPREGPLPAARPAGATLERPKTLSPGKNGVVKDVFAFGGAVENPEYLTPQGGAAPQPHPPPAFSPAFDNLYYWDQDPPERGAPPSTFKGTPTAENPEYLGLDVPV

SMILES	viability [1] [%]	Her2 level [2]	viability [3]	viability [4]	viability [5]	differential viability (reversal) ([6]; H69AR cells + 2 uM doxorubicin)	viability [6, 9] [%]	viability [6, 10] [%]	inhibition [7]	inhibition [8]
COc1ccc(CNS(=O)(=O)c2ccc3oc(C(=O)O)c(C)c3c2)cc1	103	93% (inactive)	103% (inactive)	111% (inactive)	92.2% (inactive)	0.665% (inactive)	91.6	92.2	-3.64% (inactive)	-2.46% (inactive)
CS(=O)(=O)NCc1nnc(SCC(=O)NC2CCCCC2)n1-c1ccc(F)cc1	98.5	100% (inactive)	98.5% (inactive)	102% (inactive)	97.6% (inactive)	9.24% (inactive)	88.4	97.6	-6.18% (inactive)	12.3% (inactive)
COc1ccccc1OCc1ccc(C(=O)Nc2ccncc2)o1	79.5	92% (inactive)	79.5% (inactive)	84.9% (inactive)	89.4% (inactive)	-0.005% (inactive)	89.4	89.4	-3.07% (inactive)	6.61% (inactive)
O=c1c(-c2ccc(F)cc2)coc2c3c(ccc12)OCCO3	100	78.5% (inactive)	100% (inactive)	120% (inactive)	107% (inactive)	20% (inactive)	86.7	107	0.13% (inactive)	-6.73% (inactive)
OCc1nc2ccccc2n1CCCOc1ccccc1	80.5	102% (inactive)	80.5% (inactive)	90.6% (inactive)	103% (inactive)	16.7% (inactive)	85.9	103	-0.13% (inactive)	-0.83% (inactive)
CCc1ccc(NS(=O)(=O)c2ccc3[nH]cc(C(=O)N4CCCCC4)c(=O)c3c2)cc1	124	92% (inactive)	124% (inactive)	102% (inactive)	89.6% (inactive)	5.6% (inactive)	84	89.6	-5.66% (inactive)	-0.81% (inactive)
COc1ccc(OC)c(-n2nnnc2SCC(=O)NCc2ccc3c(c2)OCO3)c1	98.5	88% (inactive)	98.5% (inactive)	84.4% (inactive)	93.9% (inactive)	-1.01% (inactive)	94.9	93.9	-5.87% (inactive)	5.57% (inactive)
O=C1OC(N2CCN(c3ccccn3)CC2)c2ccccc21 (stereo not given)	94	80.5% (inactive)	94% (inactive)	105% (inactive)	96.8% (inactive)	7.36% (inactive)	89.4	96.8	-4.53% (inactive)	1.48% (inactive)
CCOc1ccccc1C(=O)NCC(=O)OCC(=O)N1C(C)CCCC1C (stereo not given)	98.5	89% (inactive)	98.5% (inactive)	102% (inactive)	103% (inactive)	9.78% (inactive)	93.4	103	-3.77% (inactive)	-3.02% (inactive)
COc1ccc(NC(=O)c2oc3ccc(S(=O)(=O)N4CCC5(CC4)OCCO5)cc3c2C)cc1	87.5	90.5% (inactive)	87.5% (inactive)	39.4% (inactive)	37.5% (active)	-5.32% (inactive)	42.8	37.5	1.17% (inactive)	-14.8% (inactive)
O=c1[nH]c(Nc2ccccc2)cc2ccccc12	94.5	92% (inactive)	94.5% (inactive)	82.2% (inactive)	101% (inactive)	3.34% (inactive)	97.9	101	2.5% (inactive)	14.3% (inactive)
CCOC(=O)N1CCC(NC(=O)c2ccc(OC)c(CN3CC(=O)N4CCCC4C3=O)c2)CC1 (stereo not given)	93.5	93% (inactive)	93.5% (inactive)	111% (inactive)	96% (inactive)	10% (inactive)	85.9	96	-5.92% (inactive)	-3.49% (inactive)
Cc1cccc(C)c1NC(=O)c1cc(S(=O)(=O)N2CCOCC2)ccc1F	88.5	78.5% (inactive)	88.5% (inactive)	102% (inactive)	89.9% (inactive)	0.745% (inactive)	89.2	89.9	-5.53% (inactive)	-9.17% (inactive)
COCCNC(=O)c1c(N)n(/N=C/c2cccs2)c2nc3ccccc3nc12	110	75.5% (inactive)	110% (inactive)	78.2% (inactive)	74.7% (inactive)	0.24% (inactive)	74.4	74.7	0.66% (inactive)	3.11% (inactive)
CC(C)OC(=O)CSc1nnnn1-c1ccc2c(c1)OCCO2	99.5	84.5% (inactive)	99.5% (inactive)	99% (inactive)	88.6% (inactive)	6.42% (inactive)	82.2	88.6	-7.03% (inactive)	-2.33% (inactive)
CCOc1ccc(/C=N/n2cnnc2)cc1	101	94.5% (inactive)	101% (inactive)	78.8% (inactive)	96.7% (inactive)	7.86% (inactive)	88.9	96.7	-0.52% (inactive)	-3.93% (inactive)
